Measurements: ChEMBL document CHEMBL1153223, “One pot synthesis and SAR of some novel 3-substituted 5,6-diphenyl-1,2,4-triazines as antifungal agents” (2010)
≈ marks a conversion by molar mass, not a printed value. Calls of active or inactive are those of the source. The calls are words filed in the database; no cut-off is given here.

Columns and labels:
Fusarium oxysporum [1] = assay: Antifungal activity against Fusarium oxysporum NCIM 1332 by standard agar plate method; assay type: functional
Summary of the method: (§1)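 Read-out was the minimum inhibitory concentration (MIC) on agar plates, with miconazole and fluconazole run as reference antifungal standards.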

Aspergillus flavus [2] = assay: Antifungal activity against Aspergillus flavus NCIM 539 by standard agar plate method; assay type: functional; summary of the method: as §1
Aspergillus niger [3] = assay: Antifungal activity against Aspergillus niger NCIM 1196 by standard agar plate method; assay type: functional; summary of the method: as §1
Candida albicans = assay: Antifungal activity against Candida albicans NCIM 347 by standard agar plate method; assay type: functional; summary of the method: as §1
Cryptococcus neoformans [4] = assay: Antifungal activity against Cryptococcus neoformans NCIM 576 by standard agar plate method; assay type: functional; summary of the method: as §1
Fusarium oxysporum [5] = assay: Antifungal activity against Fusarium oxysporum NCIM 1332 up to 200 ug/mL by standard agar plate method; assay type: functional, organism-based; summary of the method: as §1
Aspergillus niger [6] = assay: Antifungal activity against Aspergillus niger NCIM 1196 up to 200 ug/mL by standard agar plate method; assay type: functional, organism-based; summary of the method: as §1
Cryptococcus neoformans [7] = assay: Antifungal activity against Cryptococcus neoformans NCIM 576 up to 200 ug/mL by standard agar plate method; assay type: functional, organism-based; summary of the method: as §1
Aspergillus flavus [8] = assay: Antifungal activity against Aspergillus flavus NCIM 539 up to 200 ug/mL by standard agar plate method; assay type: functional, organism-based; summary of the method: as §1

With `O=C(c1ccc(Cl)cc1)N1CCC(n2cc(-c3nnc(-c4ccccc4)c(-c4ccccc4)n3)nn2)CC1` the MIC (Fusarium oxysporum [1]) was 25 µg/mL (≈ 47.9 µM), the MIC (Aspergillus flavus [2]) was 15 µg/mL (≈ 28.7 µM) and the MIC (Aspergillus niger [3]) was 12.5 µg/mL (≈ 23.9 µM). The MIC (Candida albicans) was 25 µg/mL (≈ 47.9 µM) and the MIC (Cryptococcus neoformans [4]) was 30 µg/mL (≈ 57.5 µM).
`Cc1ccc(S(=O)(=O)N2CCC(n3cc(-c4nnc(-c5ccccc5)c(-c5ccccc5)n4)nn3)CC2)cc1` gave an MIC (Fusarium oxysporum [1]) of 100 µg/mL (≈ 186 µM), an MIC (Aspergillus flavus [2]) of 35 µg/mL (≈ 65.1 µM) and an MIC (Aspergillus niger [3]) of 47.5 µg/mL (≈ 88.3 µM). The MIC (Candida albicans) was 90 µg/mL (≈ 167 µM) and the MIC (Cryptococcus neoformans [4]) was 150 µg/mL (≈ 279 µM).
`CC(C)(C)OC(=O)N1CCC(n2cc(-c3nnc(-c4ccccc4)c(-c4ccccc4)n3)nn2)CC1` was tested, and the MIC (Aspergillus flavus [2]) was 55 µg/mL (≈ 114 µM), the MIC (Fusarium oxysporum [5]) was “inactive” and the MIC (Candida albicans) was 70 µg/mL (≈ 145 µM). The MIC (Aspergillus niger [6]) was “inactive” and the MIC (Cryptococcus neoformans [4]) was 100 µg/mL (≈ 207 µM).
With `OC(Cn1cncn1)(Cn1cncn1)c1ccc(F)cc1F` [FLUCONAZOLE] the MIC (Fusarium oxysporum [1]) was 5 µg/mL (≈ 16.3 µM), the MIC (Aspergillus flavus [2]) was 5 µg/mL (≈ 16.3 µM) and the MIC (Aspergillus niger [3]) was 10 µg/mL (≈ 32.7 µM). The MIC (Candida albicans) was 5 µg/mL (≈ 16.3 µM) and the MIC (Cryptococcus neoformans [4]) was 5 µg/mL (≈ 16.3 µM).
`CCN1CCC(n2cc(-c3nnc(-c4ccccc4)c(-c4ccccc4)n3)nn2)CC1` gave an MIC (Fusarium oxysporum [1]) of 25 µg/mL (≈ 60.8 µM), an MIC (Aspergillus flavus [2]) of 12.5 µg/mL (≈ 30.4 µM) and an MIC (Aspergillus niger [3]) of 12.5 µg/mL (≈ 30.4 µM). For the same compound, the MIC (Candida albicans) was 25 µg/mL (≈ 60.8 µM) and the MIC (Cryptococcus neoformans [4]) was 35 µg/mL (≈ 85.1 µM).
With `CCC(=O)N1CCC(n2cc(-c3nnc(-c4ccccc4)c(-c4ccccc4)n3)nn2)CC1` the MIC (Fusarium oxysporum [1]) was 50 µg/mL (≈ 114 µM), the MIC (Aspergillus flavus [2]) was 20 µg/mL (≈ 45.5 µM) and the MIC (Aspergillus niger [3]) was 20 µg/mL (≈ 45.5 µM). For the same compound, the MIC (Candida albicans) was 50 µg/mL (≈ 114 µM) and the MIC (Cryptococcus neoformans [7]) was “inactive”.
`CCCC(=O)N1CCC(n2cc(-c3nnc(-c4ccccc4)c(-c4ccccc4)n3)nn2)CC1` was tested, and the MIC (Fusarium oxysporum [1]) was 65 µg/mL (≈ 143 µM), the MIC (Aspergillus flavus [2]) was 35 µg/mL (≈ 77.2 µM) and the MIC (Aspergillus niger [3]) was 40 µg/mL (≈ 88.2 µM). For the same compound, the MIC (Candida albicans) was 62.5 µg/mL (≈ 138 µM) and the MIC (Cryptococcus neoformans [4]) was 75 µg/mL (≈ 165 µM).
For `CS(=O)(=O)N1CCC(n2cc(-c3nnc(-c4ccccc4)c(-c4ccccc4)n3)nn2)CC1`, the MIC (Fusarium oxysporum [1]) was 60 µg/mL (≈ 130 µM), the MIC (Aspergillus flavus [2]) was 30 µg/mL (≈ 65 µM) and the MIC (Candida albicans) was 50 µg/mL (≈ 108 µM). The MIC (Cryptococcus neoformans [7]) was “inactive” and the MIC (Aspergillus niger [6]) was “inactive”.
With `Clc1ccc(COC(Cn2ccnc2)c2ccc(Cl)cc2Cl)c(Cl)c1` (stereo not given) [MICONAZOLE] the MIC (Fusarium oxysporum [1]) was 25 µg/mL (≈ 60.1 µM), the MIC (Aspergillus flavus [2]) was 12.5 µg/mL (≈ 30 µM) and the MIC (Aspergillus niger [3]) was 12.5 µg/mL (≈ 30 µM). It also gave an MIC (Candida albicans) of 25 µg/mL (≈ 60.1 µM) and an MIC (Cryptococcus neoformans [4]) of 25 µg/mL (≈ 60.1 µM).
`CN1CCC(n2cc(-c3nnc(-c4ccccc4)c(-c4ccccc4)n3)nn2)CC1` was tested, and the MIC (Fusarium oxysporum [1]) was 30 µg/mL (≈ 75.5 µM), the MIC (Aspergillus flavus [2]) was 17.5 µg/mL (≈ 44 µM) and the MIC (Aspergillus niger [3]) was 12.5 µg/mL (≈ 31.4 µM). It also gave an MIC (Candida albicans) of 25 µg/mL (≈ 62.9 µM) and an MIC (Cryptococcus neoformans [4]) of 25 µg/mL (≈ 62.9 µM).
`O=C(c1ccccc1)N1CCC(n2cc(-c3nnc(-c4ccccc4)c(-c4ccccc4)n3)nn2)CC1` was tested, and the MIC (Fusarium oxysporum [1]) was 30 µg/mL (≈ 61.5 µM), the MIC (Aspergillus flavus [2]) was 17.5 µg/mL (≈ 35.9 µM) and the MIC (Aspergillus niger [3]) was 15 µg/mL (≈ 30.8 µM). The MIC (Candida albicans) was 30 µg/mL (≈ 61.5 µM) and the MIC (Cryptococcus neoformans [4]) was 55 µg/mL (≈ 113 µM).
With `c1ccc(CN2CCC(n3cc(-c4nnc(-c5ccccc5)c(-c5ccccc5)n4)nn3)CC2)cc1` the MIC (Fusarium oxysporum [1]) was 60 µg/mL (≈ 127 µM), the MIC (Aspergillus flavus [8]) was “inactive” and the MIC (Aspergillus niger [3]) was 95 µg/mL (≈ 201 µM). The MIC (Candida albicans) was 40 µg/mL (≈ 84.5 µM) and the MIC (Cryptococcus neoformans [7]) was “inactive”.
For `CC(=O)N1CCC(n2cc(-c3nnc(-c4ccccc4)c(-c4ccccc4)n3)nn2)CC1`, the MIC (Fusarium oxysporum [1]) was 40 µg/mL (≈ 94 µM), the MIC (Aspergillus flavus [2]) was 20 µg/mL (≈ 47 µM) and the MIC (Aspergillus niger [3]) was 20 µg/mL (≈ 47 µM). For the same compound, the MIC (Candida albicans) was 35 µg/mL (≈ 82.3 µM) and the MIC (Cryptococcus neoformans [7]) was “inactive”.
In the case of `c1ccc(-c2nnc(-c3cn(C4CCNCC4)nn3)nc2-c2ccccc2)cc1`, the MIC (Fusarium oxysporum [1]) is reported as 40 µg/mL (≈ 104 µM), the MIC (Aspergillus flavus [2]) is reported as 37.5 µg/mL (≈ 97.8 µM) and the MIC (Aspergillus niger [3]) is reported as 42.5 µg/mL (≈ 111 µM). It also gave an MIC (Candida albicans) of 30 µg/mL (≈ 78.2 µM) and an MIC (Cryptococcus neoformans [4]) of 45 µg/mL (≈ 117 µM).
